A short description of this series: Hydrolysis of peptide-thioester. The series is classed as physicochemical. The method, boiled down:
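The Asp peptide-thioester (~2 mM) was incubated with Cys-peptide (~2.4 mM) in helium-purged buffer: 6 M Gu·HCl, 200 mM Na2HPO4, 10 mM TCEP·HCl, 20 mM MPAA, pH 7.0, RT, 18–24 h. Monitoring was by LC-MS and RP-HPLC (210 nm). Control omitted Cys-peptide and MPAA, at pH 6.8 for 19 h. The thioester was also examined after HF deprotection/cleavage.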

This is an account of results in article PMC3838204 (Journal of the American Chemical Society, 2013).

Regarding LYRAD-^αCOSR`, where the note is “after HF deprotection and cleavage”, the “hydrolysis of the peptide-thioester after HF deprotection and cleavage” value is recorded as “no hydrolysis”. Moreover, the “hydrolyzed product formed from the peptide-thioester” value (control in absence of the Cys-peptide and without added MPAA, 19 h, pH 6.8) is on record as “about 30%”. For the same substance, for the setting “ligation conditions: 6 M guanidine hydrochloride, 200 mM Na2HPO4, 10 mM TCEP, 20 mM MPAA, pH 7.0, RT, 18–24 hours, LC-MS”, the “hydrolysis of the peptide-thioester during the ligation reaction” value is “nor was significant hydrolysis”.
Regarding LYRAX-^αCOSR` [−Glu-α-thioester], for the setting “control in absence of the Cys-peptide and without added MPAA”, the “hydrolysis of the thioester, control” value is “no significant hydrolysis”.
